From ChEMBL document CHEMBL4433203, “Design, synthesis, and evaluation of isoflavone analogs as multifunctional agents for the treatment of Alzheimer's disease” (Eur J Med Chem, 2019)
Active and inactive are the calls of the source. The rule behind the calls is not given here.

Assays:
Histamine H3 receptor = Histamine H3 receptor (Homo sapiens, UniProt Q9Y5N1); experiment: Inhibition of human H3R expressed in methylhistamine-induced human H3-bla U2OS cells incubated for 30 mins by beta-lactamase complementation technology; assay type: cell-based; details: read-out: IC50
Sequence of Histamine H3 receptor (Q9Y5N1 whole entry, the tested form may be a part): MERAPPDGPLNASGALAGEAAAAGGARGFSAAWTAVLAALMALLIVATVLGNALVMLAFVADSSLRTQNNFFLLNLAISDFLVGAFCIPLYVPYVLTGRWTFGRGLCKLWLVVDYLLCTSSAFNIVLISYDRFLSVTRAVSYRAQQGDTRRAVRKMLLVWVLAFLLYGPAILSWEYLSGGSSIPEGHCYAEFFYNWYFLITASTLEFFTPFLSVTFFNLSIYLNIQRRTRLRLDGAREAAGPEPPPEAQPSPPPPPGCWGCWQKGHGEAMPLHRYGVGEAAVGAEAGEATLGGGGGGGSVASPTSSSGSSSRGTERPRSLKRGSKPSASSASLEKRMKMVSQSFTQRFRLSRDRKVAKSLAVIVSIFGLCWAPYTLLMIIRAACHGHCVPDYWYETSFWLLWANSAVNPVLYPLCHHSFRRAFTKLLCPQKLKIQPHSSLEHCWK
How it was run: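 H3-bla U2OS cells co-express human H3R-Gal4-VP16 (TEV site) and β-arrestin/TEV protease with a UAS-β-lactamase reporter. IC50 came from log concentration-inhibition curves. Triplicates, three independent experiments.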

[1] = Antioxidant activity assessed as AAPH radical scavenging activity preincubated for 15 mins with fluorescein before AAPH addition and recorded every 2 mins for 160 mins by ORAC-FL assay; assay type: functional
How it was run: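 ORAC-FL assay in 75 mM PBS, pH 7.4. Compound was preincubated with fluorescein (20 nM final) for 15 min at 37 °C, then AAPH (18 mM final) was added. Fluorescence (ex 460/em 520 nm) was read every 2 min for 160 min. Net area under the decay curve, blank-normalized, is expressed as µM Trolox equivalents per µM compound. Duplicates, ≥3 independent assays.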

[2] = Cytotoxicity in human SH-SY5Y cells assessed as reduction in cell viability after 72 hrs incubation by MTT assay; details: SH-SY5Y cells
Mus musculus [3] = experiment: Antialzheimer activity in ICR mouse model of scopolamine-induced cognitive deficit assessed as scopolamine-induced latency time at 10 to 30 mg/kg, po treated for 1 hr followed by scopolamine challenge for 30 mins by step-down passive avoidance test (reference value: 5 secs); assay type: functional
How it was run: (§1)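 ICR mice, six weeks old, 18-22 g, either sex, n = 15/group. […] Step-down test used foot shock of 20 V, 0.5 mA, 2 s, with a training trial and a test 24 h later. Read-outs were latency to first step-down and number of shocks in 5 min. Mean ± SEM.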

AChE = experiment: Selectivity index, ratio of CC50 for human SH-SY5Y cells to IC50 for inhibition of mouse brain AChE
BuChE = experiment: Selectivity index, ratio of CC50 for human SH-SY5Y cells IC50 for mouse plasma BuChE; assay type: toxicity
How it was run: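 SI is CC50 in SH-SY5Y divided by BuChE IC50. […] For IC50, mouse plasma BuChE was preincubated 30 min at 37 °C with DTNB and compound in 0.05 M PBS pH 8.0. Butyrylthiocholine iodide was added and A412 read; IC50 taken from log concentration–inhibition curves.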

SH-SY5Y = experiment: Neuroprotective activity against copper-induced cytotoxicity in human SH-SY5Y cells expressing APP Swedish mutant assessed as increase in cell viability at 10 uM pre-incubated for 2 hrs followed by copper addition and measured after 24 hrs by MTT assay; assay type: functional, cell-based
[4] = Acute toxicity ICR mouse assessed as effect on drinking behavior at 0 to 1000 mg/kg, po measured up to 14 days; assay type: organism-based; details: in vivo, 336 h
How it was run: (§2)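 Male ICR mice (22 days, 20–22 g), n = 5 per group, chow and water ad libitum, 12 h light/dark cycle. Single oral dose of 0, 100, 200, 500 or 1000 mg/kg in 0.5% CMC-Na. Observed continuously for the first 4 h, intermittently over the next 24 h, then occasionally to 14 days. Euthanized on day 14.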

[5] = Acute toxicity ICR mouse assessed as effect on eating behavior at 0 to 1000 mg/kg, po measured up to 14 days; assay type: organism-based; details: in vivo, 336 h; how it was run: as §2
[6] = Acute toxicity ICR mouse assessed as induction of macroscopic abnormalities in kidney at 0 to 1000 mg/kg, po measured after 14 da; assay type: organism-based; details: in vivo; how it was run: as §2
[7] = Acute toxicity ICR mouse assessed as induction of macroscopic abnormalities in liver at 0 to 1000 mg/kg, po measured after 14 da; assay type: organism-based; details: in vivo; how it was run: as §2
[8] = Half life in ICR mouse at 30 mg/kg, po measured upto 48 hrs by LCMS/MS method; assay type: ADME, organism-based; details: in vivo
[9] = Cmax in ICR mouse at 30 mg/kg, po measured upto 48 hrs by LCMS/MS method; assay type: ADME, organism-based; set-up: dose 30 mg/kg, route oral; details: in vivo
[10] = AUC (0 to t) in ICR mouse at 30 mg/kg, po measured upto 48 hrs by LCMS/MS method; assay type: ADME, organism-based; set-up: time < 48 hr, dose 30 mg/kg, route oral; details: in vivo
[11] = Plasma concentration in ICR mouse at 30 mg/kg, po measured after 40 mins by LCMS/MS method; assay type: ADME, organism-based
How it was run: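 ICR mice got a single oral dose of 30 mg/kg. At 40 min they were sacrificed and plasma and brain collected. Compound in both was quantified by LC-MS/MS. Log BB is the log of the brain-to-blood concentration ratio. Methods state n = 5, table footnote n = 6. Mean ± SEM.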

[12] = Log BB, ratio of Cmax in brain to blood in ICR mouse at 30 mg/kg, po measured upto 48 hrs by LCMS/MS method; assay type: ADME, organism-based; details: read-out: logBB (converted)
Cholinesterase = Cholinesterase (Mus musculus, UniProt Q03311); experiment: Inhibition of mouse plasma BuChE using S-butyrylacetylthiocholine iodide as substrate measured after 30 mins by Ellman's method relative to control; details: read-out: IC50
Sequence of Cholinesterase (Q03311 whole entry): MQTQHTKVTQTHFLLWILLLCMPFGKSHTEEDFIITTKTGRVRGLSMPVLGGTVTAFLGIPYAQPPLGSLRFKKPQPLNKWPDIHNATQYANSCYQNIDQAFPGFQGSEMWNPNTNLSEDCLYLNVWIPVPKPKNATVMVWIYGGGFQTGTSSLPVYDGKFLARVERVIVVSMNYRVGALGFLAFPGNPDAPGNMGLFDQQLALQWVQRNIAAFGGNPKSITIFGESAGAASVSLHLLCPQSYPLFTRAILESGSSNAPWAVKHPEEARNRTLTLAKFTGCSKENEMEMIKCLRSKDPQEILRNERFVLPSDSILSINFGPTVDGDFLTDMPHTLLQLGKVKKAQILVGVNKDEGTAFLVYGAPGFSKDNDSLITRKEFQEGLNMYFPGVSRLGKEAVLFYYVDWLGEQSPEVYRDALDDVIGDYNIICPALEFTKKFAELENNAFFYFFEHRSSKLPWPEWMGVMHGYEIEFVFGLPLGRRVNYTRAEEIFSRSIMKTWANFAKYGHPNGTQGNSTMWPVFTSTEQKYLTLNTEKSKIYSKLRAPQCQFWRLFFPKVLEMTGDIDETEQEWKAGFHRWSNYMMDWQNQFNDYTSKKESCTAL

Mus musculus [13] = experiment: Effect on latency time in ICR mouse model of scopolamine-induced cognitive deficit during training stage at 10 to 30 mg/kg, po treated for 1 hr followed by scopolamine challenge for 30 mins by step-down passive avoidance test; assay type: ADME, organism-based; details: in vivo; how it was run: as §1
Mus musculus [14] = experiment: Effect on error times in ICR mouse model of scopolamine-induced cognitive deficit during training stage at 10 to 30 mg/kg, po treated for 1 hr followed by scopolamine challenge for 30 mins by step-down passive avoidance test; assay type: ADME, organism-based; details: in vivo; how it was run: as §1
[15] = AUC (0 to infinity) in ICR mouse at 30 mg/kg, po measured upto 48 hrs by LCMS/MS method; assay type: ADME, organism-based; set-up: dose 30 mg/kg, time infinity, route oral; details: in vivo
[16] = biological target: T1, Acetylcholinesterase (Mus musculus) (UniProt P21836); details: at 10 µM;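 also: enzyme taken from mouse brain, acetylthiocholine iodide as the substrate, read after 30 min with the Ellman method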
T1 sequence (whole entry): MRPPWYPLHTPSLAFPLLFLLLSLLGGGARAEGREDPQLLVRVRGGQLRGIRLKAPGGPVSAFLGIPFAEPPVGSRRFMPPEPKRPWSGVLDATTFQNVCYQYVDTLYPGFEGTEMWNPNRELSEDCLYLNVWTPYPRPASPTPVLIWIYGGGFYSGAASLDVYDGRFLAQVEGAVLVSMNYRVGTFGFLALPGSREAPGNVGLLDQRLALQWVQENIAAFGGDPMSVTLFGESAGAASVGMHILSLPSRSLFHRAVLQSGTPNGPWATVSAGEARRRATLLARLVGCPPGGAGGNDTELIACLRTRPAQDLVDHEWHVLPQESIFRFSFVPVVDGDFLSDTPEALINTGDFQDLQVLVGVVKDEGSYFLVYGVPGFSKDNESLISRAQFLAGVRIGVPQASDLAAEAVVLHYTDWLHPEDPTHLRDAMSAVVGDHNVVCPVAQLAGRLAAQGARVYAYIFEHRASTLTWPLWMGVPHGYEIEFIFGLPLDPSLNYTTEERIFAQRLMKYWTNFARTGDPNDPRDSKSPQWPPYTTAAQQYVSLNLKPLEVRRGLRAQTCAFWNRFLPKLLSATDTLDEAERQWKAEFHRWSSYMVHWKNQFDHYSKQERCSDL

CCN(C)CCCCOc1ccc2c(=O)c(-c3ccc(OCCN4CCCCC4)cc3)coc2c1
IC50 (Histamine H3 receptor): 270 nM | Activity [1]: 0.01 equiv/µM | CC50 at 72 h [2]: > 100000 nM | Time (Mus musculus [3]): 53 s | selectivity ratio (AChE): > 1230 | selectivity ratio (BuChE): > 34.6 | Activity (SH-SY5Y): Active | Activity [4]: Non-Toxic | Activity [5]: Non-Toxic | Activity [6]: Non-Toxic | Activity [7]: Non-Toxic | half-life [8]: 13.9 h | Cmax [9]: 52 ng/mL | AUC(0-t) at 48 h [10]: 325 ng·h/mL | concentration at 40 min [11]: 47.2 ng/mL | Kp at 48 h [12]: 17.4 | IC50 (Cholinesterase): 2890 nM | Activity (Mus musculus [13]): Non-Toxic | Activity (Mus musculus [14]): Non-Toxic | AUC(0-inf) [15]: 352 ng·h/mL | inhibition [16]: 92.8%
